Assay results reported in ChEMBL document CHEMBL1156462, “Seco-pregnane steroids target the subgenomic RNA of alphavirus-like RNA viruses” (Proc Natl Acad Sci U S A, 2007).
Calls of active or inactive are those of the source. The calls are words filed in the database; no cut-off is given here.

Key:
[1] = test system: Tobacco mosaic virus; experiment: Inhibition of coat protein sgRNA accumulation in TMV U1 infected Nicotiana tabacum cv K326 plant leaves at 50 nM by Northern blot; format: functional, organism-based
Procedure, shortened: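 N. tabacum cv. K326 leaves inoculated with TMV with or without 50 nM compound; inoculated and upper uninoculated leaves collected at 5 dpi. TRIzol total RNA probed with CP gene sequence by Northern blot, 28S rRNA as loading control.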

[2] = test system: Sindbis virus; experiment: Antiviral activity against Sindbis virus XJ160 in BHK21 cells assessed as reduction of virus-induced cytopathic effect after 24 hrs; format: functional, organism-based; conditions: BHK-21
Procedure, shortened: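 SINV XJ-160 (2 × 10⁵ pfu/ml, thrice plaque-purified) treated with compound for 15 min, adsorbed 1 h to BHK-21 cells at MOI 0.01 in quadruplicate; washed, fresh DMEM with 5% FBS added, cells kept at 37°C, 5% CO₂. Cytopathic morphology scored by light microscopy at 24 hpi.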

[3] = test system: Reovirus sp.; experiment: Antiviral activity against Reovirus in CIK cells assessed as inhibition of virus-induced cytopathogenicity; format: functional, organism-based
Procedure, shortened: (§1)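 Cells seeded at 2 × 10⁵ per well 24 h before use (BHK-21 for GETV, H9 for HIV, CIK for Reovirus, 983A for adenovirus, Veto for measles virus). Infected at a dose giving 100% cytopathic effect at 3 dpi; virus premixed with compound at final 100, 50, 10, 3, 2, 1.5, 1, 0 nM. Infected and uninfected untreated controls on each plate.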

[4] = test system: Getah virus; experiment: Antiviral activity against Getah virus in BHK21 cells assessed as inhibition of virus-induced cytopathogenicity; format: functional, organism-based; conditions: BHK-21; procedure, shortened: as §1
[5] = test system: Tobacco mosaic virus; experiment: Inhibition of TMV U1 multiplication in tobacco BY2 protoplast at 40 nM assessed as local lesion size on Chenopodium quinoa leaves by local lesion assay; format: functional
[6] = test system: Sindbis virus; experiment: Reduction of mortality rate in Sindbis virus-infected newborn BALB/c mouse assessed as long term survivors at 5 mg/kg; format: functional
Procedure, shortened: (§2)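 Newborn BALB/c mice, 2–3 days old, ≈2 g, were inoculated intracerebrally with 20 μl medium holding 100 × LD50 SINV. Compound (20 μl, 5, 50 or 100 mg/kg BW) was mixed into the inoculum. There were 11 mice per group, counted at 3–7 days. Virus-alone and compound-alone controls were included.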

[7] = test system: Measles morbillivirus; experiment: Antiviral activity against measles virus in Veto cells assessed as inhibition of virus-induced cytopathogenicity; format: functional, organism-based; procedure, shortened: as §1
[8] = test system: Tobacco mosaic virus; experiment: Inhibition of TMV U1 multiplication in tobacco BY2 protoplast at 30 nM assessed as inhibition of local lesions on Chenopodium quinoa leaves by local lesion assay after 3 days postinfection; format: functional; conditions: U1, 72 h
Procedure, shortened: (§3)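 TMV premixed with compound at a range of concentrations used to inoculate tobacco BY-2 protoplasts; virus multiplication then assayed by counting local lesions on the local lesion host Chenopodium quinoa.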

[9] = test system: Sindbis virus; experiment: Reduction of Sindbis virus infection-induced mortality rate in newborn BALB/c mouse assessed as long term survivors at 50 mg/kg; format: functional; procedure, shortened: as §2
[10] = test system: Sindbis virus; experiment: Reduction of Sindbis virus infection-induced mortality rate in newborn BALB/c mouse assessed as mouse survival at 100 mg/kg administered 4 hrs before viral infection; format: functional, organism-based; design: dose 100 mg/kg
Procedure, shortened: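 Newborn BALB/c mice (2–3 days old, ≈2 g), 11 per group, given 20 μl compound at 100 mg/kg BW 1 or 4 h before intracerebral inoculation with 20 μl medium containing 100 × LD₅₀ SINV. Survivors counted at 3, 4, 5, 6 and 7 days after inoculation.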

[11] = test system: Sindbis virus; experiment: Reduction of Sindbis virus infection-induced mortality rate in newborn BALB/c mouse assessed as survivors at 100 mg/kg administered 4 hrs before infection after 7 days; format: functional
Procedure, shortened: (§4)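 Newborn BALB/c mice, 2–3 days old, ≈2 g, received 20 μl compound at 100 mg/kg BW 1 or 4 h before intracerebral inoculation with 20 μl containing 100 × LD50 SINV. There were 11 mice per group, with survivors counted at 3, 4, 5, 6 and 7 days.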

[12] = test system: Tobacco mosaic virus; experiment: Inhibition of TMV U1 multiplication in tobacco BY2 protoplast at 50 nM assessed as local lesion size on Chenopodium quinoa leaves by local lesion assay; format: functional
[13] = test system: Tobacco mosaic virus; experiment: Inhibition of TMV U1 replication in tobacco BY2 protoplast by local lesion assay using Chenopodium quinoa leaves; format: functional, organism-based; procedure, shortened: as §3
[14] = test system: Tobacco mosaic virus; experiment: Inhibition of TMV U1 replication in tobacco BY2 protoplast at 50 nM by local lesion assay using Chenopodium quinoa leaves; format: functional, organism-based; procedure, shortened: as §3
[15] = test system: Sindbis virus; experiment: Reduction of Sindbis virus infection-induced mortality rate in newborn BALB/c mouse assessed as long term survivors at 100 mg/kg; format: functional; procedure, shortened: as §2
[16] = test system: Eastern equine encephalitis virus; experiment: Antiviral activity against Eastern equine encephalitis virus in BHK21 cells assessed as inhibition of virus-induced cytopathogenicity; format: functional, organism-based; conditions: BHK-21
[17] = test system: Tobacco mosaic virus; experiment: Inhibition of TMV U1 multiplication in tobacco BY2 protoplast at 10 nM assessed as local lesion size on Chenopodium quinoa leaves by local lesion assay; format: functional
[18] = Cytotoxicity against hamster BHK21 cells; format: cell-based, Mesocricetus auratus, BHK-21
[19] = test system: Sindbis virus; experiment: Decrease in 26S sgRNA level in Sindbis virus XJ160 infected BHK21 cells after 24 hrs postinfection; format: functional, organism-based; conditions: BHK-21
[20] = test system: Tobacco mosaic virus; experiment: Inhibition of TMV U1 multiplication in tobacco BY2 protoplast at 30 nM assessed as local lesion size on Chenopodium quinoa leaves by local lesion assay; format: functional
[21] = test system: Tobacco mosaic virus; experiment: Decrease in TMV U1 coat protein level in TMV infected tobacco BY2 protoplast at 50 nM by Western blot analysis; format: functional, organism-based
Procedure, shortened: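 BY-2 protoplasts (5 ml, 1.5 × 10⁶/ml) infected with TMV pretreated with compound; total protein extracted and coat protein detected by Western blot.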

[22] = test system: Hepatitis C virus; experiment: Antiviral activity against HCV in human H9 cells assessed as inhibition of virus-induced cytopathogenicity; format: functional, organism-based, Hepacivirus hominis
[23] = Selectivity index, ratio of CC50 for BHK21 cells to EC50 for Getah virus; format: toxicity, cell-based, BHK-21; conditions: hamster, read-out: Ratio CC50/EC50
Procedure, shortened: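 Getah virus was tested on BHK-21 cells seeded at 2 × 10⁵ per well 24 h before use, infected at a dose giving 100% CPE at 3 dpi. Compound was premixed with virus at final 100–0 nM. EC50 was taken as 50% inhibition of cytopathogenicity. Index = 50% cytotoxicity concentration/EC50.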

[24] = test system: Japanese encephalitis virus; experiment: Antiviral activity against Japanese encephalitis virus in C6 cells assessed as inhibition of virus-induced cytopathogenicity; format: functional, organism-based
[25] = test system: Human immunodeficiency virus; experiment: Antiviral activity against HIV in human H9 cells assessed as inhibition of virus-induced cytopathogenicity; format: functional, organism-based; conditions: Human immunodeficiency virus 1, H9; procedure, shortened: as §1
[26] = test system: Sindbis virus; experiment: Reduction of Sindbis virus infection-induced mortality rate in newborn BALB/c mouse assessed as survivors at 100 mg/kg administered 1 hr before infection after 7 days; format: functional; procedure, shortened: as §4
[27] = test system: Sindbis virus; experiment: Decrease in 26S sgRNA level in Sindbis virus XJ160 infected BHK21 cells after 3 hrs postinfection; format: functional, organism-based; conditions: BHK-21
Procedure, shortened: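 BHK-21 cells infected with SINV XJ-160 premixed with compound at MOI 10 in quadruplicate. Viral RNAs quantified at 3 hpi by Northern blot, with β-actin RNA as loading comparison.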

[28] = test system: Tobacco mosaic virus; experiment: Inhibition of TMV U1 multiplication in tobacco BY2 protoplast at 40 nM assessed as inhibition of local lesions on Chenopodium quinoa leaves by local lesion assay after 3 days postinfection; format: functional; conditions: U1, 72 h; procedure, shortened: as §3

With `CO[C@@H]1C[C@H](O[C@H]2CC[C@@]3(C)C(=CC[C@H]4C(=O)OC5CO[C@]6(C)OC=C(CC[C@@H]43)[C@H]56)C2)O[C@H](C)[C@H]1O[C@H]1C[C@H](O)[C@H](O[C@@H]2C[C@@H](OC)[C@H](O[C@@H]3O[C@H](CO)[C@@H](O[C@@H]4O[C@H](CO)[C@@H](O)[C@H](O)[C@H]4O)[C@H](O)[C@H]3O)[C@@H](C)O2)[C@@H](C)O1` (stereo partly drawn) [PANICULATUMOSIDE C] the Activity [1] was “Active”, the Activity [2] was “Dose-dependent effect” and the EC50 [3] was greater than 25 µM. For the same compound, the EC50 [4] was 0.001 µM, the Activity [5] was 1 mm and the Activity [6] was 18%. It also gave an EC50 [7] greater than 25 µM, an inhibition at 0.03 µM [8] of 72% and an Activity [9] of 54%. For the same compound, the Activity [10] was “Toxic”, the Activity [11] was 30% and the Activity [12] was 0 mm. The IC50 [13] was 0.025 µM, the Activity [14] was “Active” and the Activity [15] was 100%. The EC50 [16] was 0.002 µM, the Activity [17] was 2.4 mm and the CC50 [18] was 16.5 µM. The Activity [19] was “Active”, the Activity [20] was 1.1 mm and the Activity [21] was “Active”. It also gave an EC50 [22] greater than 25 µM, a selectivity ratio [23] of 16500 and an EC50 [24] greater than 25 µM. The EC50 [25] was greater than 25 µM, the Activity [26] was 100% and the Activity [27] was “Dose-dependent effect”. For the same compound, the inhibition at 0.04 µM [28] was 93%.
